Bioassay records deposited in PubChem BioAssay by The Scripps Research Institute Molecular Screening Center.
ZTA DNA inh: counter-screen for EBNA-1 inhibitors: inhibitors of Epstein-Barr virus ZTA; P03206; ZTA-DNA binding, fluorescence polarization; inhibition, % at 11 µM; hit rate 0.15% among 320,000; AID 2234; in the data active = inhibition above about 33%
Target sequence (P03206 whole entry, looked up): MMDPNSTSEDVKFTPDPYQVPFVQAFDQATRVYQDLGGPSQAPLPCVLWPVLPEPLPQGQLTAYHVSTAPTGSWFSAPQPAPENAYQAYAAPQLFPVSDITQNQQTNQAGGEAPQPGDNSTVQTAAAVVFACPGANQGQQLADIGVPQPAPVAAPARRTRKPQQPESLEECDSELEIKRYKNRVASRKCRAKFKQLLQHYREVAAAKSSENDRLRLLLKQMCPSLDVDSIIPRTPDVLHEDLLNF
core dimer inh: HCV core protein dimerization inhibition | hit rate 0.33% among 300,000 | TR-FRET GST/Flag-core106 dimerization, 1536-well | inhibition, % at 5 µM | AID 1899;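 active = inhibition above the mean of all tested compounds plus 3 SD, set per screening campaign, cut at about 45% in these data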
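test system = GST/Flag-tagged HCV core106 proteins | probe or stimulus = Eu donor and XL665 acceptor anti-tag antibodies | times = compound-protein-antibody incubation 4 h at 22.5 °C | signal = TR-FRET, excitation 340 nm, emission 617 and 671 nm | measure = percent inhibition of core106 dimerization signal | controls = wells lacking GST-core106 and wells with excess unlabelled core106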
PP1 inh: counter-screen for PP5 inhibitors: inhibitors of human PP1-alpha | hit rate 0.9% among 320,000 | purified PP1alpha, OMFP fluorescence | P62136 | inhibition, % at 6.7 µM;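 active = inhibition above the mean inhibition of all tested compounds plus 3 SD, computed separately for each screening campaign, cut at about 15% in these data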
Target sequence (P62136 whole entry, looked up): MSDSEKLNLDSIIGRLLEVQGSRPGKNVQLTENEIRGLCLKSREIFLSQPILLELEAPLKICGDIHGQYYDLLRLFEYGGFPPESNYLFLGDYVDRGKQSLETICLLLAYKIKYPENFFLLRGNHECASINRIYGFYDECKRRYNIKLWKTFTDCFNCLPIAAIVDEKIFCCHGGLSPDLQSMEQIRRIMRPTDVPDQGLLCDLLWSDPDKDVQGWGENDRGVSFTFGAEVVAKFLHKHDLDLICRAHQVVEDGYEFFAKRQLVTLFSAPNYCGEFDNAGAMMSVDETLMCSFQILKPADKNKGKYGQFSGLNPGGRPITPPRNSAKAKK
PP5 inh: blocks human protein phosphatase 5 activity; inhibition, % at 6.7 µM; purified PP5c, OMFP substrate fluorescence; hit rate 0.18% among 320,000; AID 1987; P53041;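 active = inhibition above the campaign's mean inhibition across all tested compounds plus 3 SD, cut at about 9.5% in these data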;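 also: 0% = DMSO only and 100% = 100 µM cantharidin control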
EBNA-1 inhibitor: blocks EBNA-1 binding to DNA; EBNA-1 DNA binding, fluorescence polarization; inhibition, % at 14.8 µM; hit rate 0.34% among 300,000; AID 1950; in the data active = inhibition above about 28%
Active calls of the source: *; / = not tested or not shown; ! = repeats disagree. Hits are enriched below; roughly 1.7% of the tested compounds scored in any of these assays.

SMILES	ZTA DNA inh	core dimer inh	PP1 inh	PP5 inh	EBNA-1 inhibitor
Cc1ccc(CN2CCNC(=O)C2CC(=O)N2CCN(c3ncccn3)CC2)o1 (stereo not given)	-6	-2	-1	2	-13
C#CCOCCOCCOCCNc1nc(N2CCN(C(=O)CCCCCCCCCCNC(=O)Cn3cc(C[C@@H](C)O)nn3)CC2)nc(N2CCN(C(=O)CCCCCCCCCCNC(=O)Cn3cc(C[C@@H](C)O)nn3)CC2)n1	10	17	8	0	7
COc1cc(C2C(C#N)=C(N)Oc3cc(C)oc(=O)c32)cc2c1OCO2 (stereo not given)	4	65*	5	2	0
COc1ccc(C(=O)N(Cc2ccco2)Cc2cc3cc(C)ccc3[nH]c2=O)cc1OC	-20	2	-1	3	-1
CCN(CC)S(=O)(=O)c1ccc(C(=O)Nc2nnc(CSC)o2)cc1	7	1	8	0	20
COc1ccc(C2C/C(=N\O)C(C)(C)O2)cc1 (stereo not given)	2	-3	17*	-1	5
CCOC(=O)c1sc(NC(=S)NC(=O)C2CCCC2)cc1C	2	46*	2	5	-5
O=c1cc(-c2ccccc2)[nH]n1-c1ccc([N+](=O)[O-])cc1	0	7	16*	4	0
CCOC(=O)N1CCC(NC(=O)c2cccc3c2C(=O)N(c2ccc(OC)cc2)C3)CC1	-1	59*	0	1	6
C/C(N)=C(/C#N)C(=O)COC(=O)[C@@H](NC(=O)c1ccccc1Cl)C(C)C	5	3	-4	3	1
COc1ccc2nc(SCCC(=O)O)cc(C)c2c1	-1	1	-8	-2	0
Cc1cc2cc(C(c3nnnn3Cc3ccco3)N3CCc4ccccc43)c(=O)[nH]c2cc1C (stereo not given)	-21	29	6	4	-2
O=C(C1=C(O)C(=O)N(CCCn2ccnc2)C1c1cccc(Br)c1)c1ccco1 (stereo not given)	-1	10	47*	0	-9
Cc1cc(C)cc(N(CCC(=O)Nc2nnc(C)s2)S(=O)(=O)c2ccc(Cl)cc2)c1	4	13	-4	2	0
c1coc(-c2nc(-c3ccco3)c(-c3ccco3)nc2-c2ccco2)c1	76*	73*	43*	2	38*
COc1cc(C2Nc3c(F)cccc3C3C=CCC32)cc(Br)c1OC (stereo not given)	3	46*	4	1	3
O=C(O)/C=C/C(=O)Nc1ccc(-c2ccccc2)cc1	-5	4	-1	0	3
CCC(=O)N(c1ccc(C(=O)O)cc1)c1nc(-c2ccc(OC)cc2)c(C)s1	15	6	0	1	2
CC(C)(C)OC(=O)NCCCC[C@H](NC(=O)c1[nH]cnc1C(=O)Nc1ccc(CNC(=O)OC(C)(C)C)cc1)C(=O)OC(C)(C)C	-20	12	17*	9	-9
CSCCC(NC(=O)c1ccco1)C(=O)N1CC=C(c2ccccc2)CC1 (stereo not given)	2	4	3	1	2
CC(C)Cn1c(N)c(C(=O)COC(=O)c2c(O)c(Cl)cc(Cl)c2Cl)c(=O)n(C)c1=O	-21	/	0	1	/
COc1ccc(Cl)cc1NC(=O)COC(=O)C1COc2ccccc2O1 (stereo not given)	-11	/	0	2	/
Cc1nnc(SCC(=O)NC(=O)NCc2ccco2)n1Cc1ccccc1	0	62*	3	0	1
COc1cccc(NC(=O)CN(C)C(=O)c2cc3c(s2)CCC3)c1	-9	59*	7	2	5
CC(C)C(=O)NNC(=O)c1csc(CS(=O)(=O)c2ccc(Cl)cc2)n1	-6	-6	2	3	-7
SMILES	ZTA DNA inh	core dimer inh	PP1 inh	PP5 inh	EBNA-1 inhibitor
COC(=O)c1cc(Cl)c(NC(=O)c2cc3ccccc3o2)cc1OC	5	-47	-2	0	2
O=C(Nc1ccc(NC(=S)NC(=O)C(c2ccccc2)c2ccccc2)cc1)c1ccccc1	-11	57*	3	1	8
O=C1/C(=C/c2ccccc2F)SC(=S)N1CC(=O)N1CCCCC1c1cccnc1 (stereo not given)	11	28	13	1	8
COC(=O)c1[nH]c2ccc(C)cc2c1NC(=O)CN1CCCc2ccccc21	7	10	17*	3	-5
COc1cc(CNc2ccc(N3CCCC3)cc2)ccc1OCc1ccccc1F	79*	-1	10	1	65*
CCOC(=O)C1CCN(C(=O)CCCn2nc(CC)n3c(cc4occc43)c2=O)CC1	9	2	2	-1	-4
O=C(O)CC(C(=O)O)N1C(=O)/C(=C/C=C/c2ccco2)SC1=S (stereo not given)	92*	-12	11	2	36*
Cc1ccc(CNC(=O)CCSCc2ccccc2C)cc1	13	1	1	-3	17
CCCCN(C)CC(O)Cn1cc(/C=C/C(=O)c2ccc(C)cc2)c2ccccc21 (stereo not given)	-18	-15	6	4	3
COc1cccc(C2=Nc3cccc4cccc(c34)N2)c1	-7	-44	17*	4	-11
Cc1cc(C)c2sc(N(CCCN(C)C)C(=O)c3ccc(S(=O)(=O)N4CCc5ccccc5C4)cc3)nc2c1	25	-8	8	5	-3
Cc1ccc2nnnc(-c3ccccc3)c2c1	35*	1	-2	4	38*
NC(=O)CC(NC(=O)Cc1ccc(Br)cc1)c1ccc(NCc2ccc(F)c(F)c2)c([N+](=O)[O-])c1 (stereo not given)	-11	-1	17*	5	-9
CC(=O)Oc1cccc(N2C(=O)c3cccc4c([N+](=O)[O-])ccc(c34)C2=O)c1	12	-30	-1	-4	0
CC(=O)Nc1ccc2c(c1)C(C)(C)C(C)N2C (stereo not given)	60*	-8	-3	0	45*
Cc1cc(C(=O)COC(=O)c2cccc(O)c2)c(C)n1C1CC1	-5	/	0	0	/
C/C=C\C=C/C(=O)Nc1cccc(C2=NOC3(C2)C[C@@H](C(N)=O)N(C(=O)C2(C)CC2)C3)c1 (stereo not given in full)	2	16	-2	-3	6
NC(=O)c1c(NC(=O)CSc2nnc(-c3ccco3)n2-c2ccccc2)sc2c1CCC2	17	72*	12	0	14
CCOc1ccc(S(=O)(=O)Nc2cc(Sc3ncn[nH]3)c3oc(=O)sc3c2)cc1	4	-4	16*	1	-8
COc1cc(CO)ccc1OCC(=O)N1CCc2ccccc21	-15	-14	-1	0	1
COC(=O)c1ccc(OCCN2CCCCCC2)cc1	-2	0	-2	2	3
CCNc1ccccc(C(=O)/C=C/c2ccc3c(c2)OCO3)c1=O	15	50*	9	2	-21
COc1cccc2c1OCC(CN1CCN(Cc3ccccc3)C(CCO)C1)=C2 (stereo not given)	8	-2	-9	-3	-6
COc1ccc(/C=N/NC(=O)c2c([N+](=O)[O-])c(C)nn2C)cc1	-4	-5	-2	-1	-4
